Rows were chosen to be rich in hits. Some 3.1% of all compounds tested hit in one or more screens of this group.
Beta apoptosis – blocks beta cell apoptosis | INS-1E cytokine-induced death, ATP luminescence, 48 h; percent of positive-control rescue, neutral wells zero | protection from apoptosis, % (test concentration not listed) | 0.8% of 300,000 active;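 active = Every replicate reaches about 75%, or at least half do and their mean reaches it too, limit read from the data; inconclusive = At least half of replicates reach the limit but their mean does not; inactive = Under half of replicates reach the limit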;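 also: 0% = cytokine-treated negative control wells and 100% = positive control rescue; higher means more ATP so stronger rescue from cytokine killing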
Calb FLC – affects C. albicans growth with fluconazole. C. albicans CaCi-2 (fluconazole-resistant clinical isolate) + fluconazole, Alamar Blue growth, 48 h. growth inhibition, % (test concentration not listed). 0.57% of 300,000 active;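 active = growth inhibition above about 58% in most replicates, limit read from the data, passing the limit was not always enough; inconclusive = exactly half the replicates above a set limit; inactive = most replicates below a set limit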;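 also: all wells also contain fluconazole at 8 µg/ml as a sub-toxic cotreatment; 0% = median of DMSO wells and 100% = median of geldanamycin control wells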
T cruzi inh – blocks replication of Trypanosoma cruzi; AID 1885; 1.4% of 300,000 active; T. cruzi beta-gal in NIH3T3, luminescence, 90 h; inhibition, % (test concentration not listed);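 active = mean inhibition across valid replicates above about 55%, limit read from the data; inconclusive = mean below that limit but half or more replicates reach it; inactive = mean below it, under half of replicates reach it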;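 also: signal also drops with host cell toxicity which is not excluded here; 0% = plate median of DMSO wells and 100% = zero luminescence signal; higher percent means less beta-gal luminescence so fewer parasites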
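Read-out: Parasite load inhibition, % | Test system: Mouse NIH/3T3 fibroblasts infected with β-gal-expressing T. cruzi Tulahuen C4 | Amount: 5,000 cells/well | Medium: DMEM, 2% fetal bovine serum | Signal: GalScreen β-gal luminescence, detergent lysis, 60 min | Timing: 3 h attach, ≥90 h co-culture | Also added: Tulahuen C4 trypomastigotes, 5000/well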
HIF act – HIF pathway transcriptional activation; activation, % at 7.5 µM (by protocol); AID 1910; U2OS HRE-luciferase reporter, luminescence; normalized: DMSO 0%, desferrioxamine 100%; 0.32% of 300,000 active;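 active = mean activation of at least 10% of the iron chelator positive control signal, with at least half of replicates also reaching 10%; inconclusive = mean and replicate majority disagree about reaching 10%; inactive = mean and most replicates under 10%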
PolyA inhibitor – yeast polyadenylation inhibition; S. cerevisiae SKY197-pL101 polyadenylation reporter, beta-gal luminescence; efflux-impaired pdr1/pdr3 knockout yeast; score 100 = 6 SD above DMSO; activity score, % at 12 µM; 0.02% of 300,000 active; AID 1875;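 active = lowest replicate activity score at least 50, where 100 means six control SD above control mean; inconclusive = lowest score under 50 but half or more replicates reach 50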;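 also: yeast exposed to compound for 9 h at 30 °C; higher score means more reporter readthrough which indicates perturbed polyadenylation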
CSC inhib – blocks cancer stem cells; cancer stem cell-like cells viability, luminescence; inhibition, % at 7.5 µM; 1.1% of 300,000 active; AID 2717; in the data active = inhibition above about 75%; inconclusive = no clear call, values can overlap the other calls; tested in HMLE shEcad cells
Numbers without * were called inactive; ? = inconclusive; . = not tested or not shown.

SMILES	Beta apoptosis	Calb FLC	T cruzi inh	HIF act	PolyA inhibitor	CSC inhib
Cc1cc([N+](=O)[O-])c(Cl)cc1NC(=O)C(C)C	3	-4	-2	0	-3	-24
O=C(c1ccccc1)C(CN1CCCC1)c1ccccc1 (stereo not given)	92*	93*	18	-4	-6	49
CC1CCC2C(C)C(=O)OC3OC4(C)CCC1C32OO4 (stereo not given)	15	64	3	3	10	12
O=C(COc1ccc2ccccc2c1)N1CCN(Cc2c[nH]c3ccccc23)CC1	102*	-1	-4	0	14	11
O=[N+]([O-])c1cnc[nH]1	-3	-8	-24	0	2	3
CCCCCn1c(=O)c(C(=O)NC(C)c2ccccc2)c(O)c2ccccc21 (stereo not given)	109*	-4	52	0	0	34
Nc1ccccc1N=Cc1c(O)n(CCC2=CCCCC2)c(=O)[nH]c1=O	97*	17	-9	1	-18	96*
Cc1nc2c(=O)n(C)c(=O)nc-2n(C)n1	106*	19	31	-5	10	2
CNc1cc(Cl)c2nonc2c1[N+](=O)[O-]	.	100*	42	0	-35	.
CCn1nc(-c2ccccc2)nc2c(=O)n(C)c(=O)nc1-2	108*	90*	22	-1	-13	-6
Cc1ccc(-c2cc(-c3ccc(C)cc3)[n+](-c3ccc(C(=O)O)cc3)c(-c3ccc(C)cc3)c2)cc1	-2	-22	2	0	6	-7
O=C(CN1CC=C(c2ccccc2)CC1)NC(=O)NCc1ccco1	2	-12	4	-1	5	3
CCOc1ccccc1CN1CCCC(C(=O)c2cc(F)ccc2F)C1 (stereo not given)	-1	2	1	0	6	11
O=C(CN1CCCC1)Nc1ccc(Cl)cc1C(=O)c1ccccc1	17	6	16	1	9	85*
NNC(N)=O	8	.	.	.	.	-11
COc1ccc(C(=O)C2CCCN(C3CSCCSC3)C2)c(OC)c1 (stereo not given)	3	-1	12	0	0	78*
O=C(COc1ccc(Br)cc1)N1CCN(Cc2c[nH]c3ccccc23)CC1	106*	7	24	0	-21	7
COc1ccc(C(=O)C2CCCN(C3CSCCSC3)C2)c(C)c1 (stereo not given)	-11	-26	8	-1	1	35
CCCCCn1c(=O)c(C(=O)Nc2ccccc2S(N)(=O)=O)c(O)c2ccccc21	19	17	69*	0	1	6
Cc1ccccc1-[n+]1c(-c2ccccc2)cc(-c2ccccc2)cc1-c1ccccc1	100*	112*	41	2	0	27
COC(=O)C1=C(c2ccc(-c3ccccc3)c(F)c2)C[C@@H]2CC[C@H]1N2C(=O)N1CCc2cc(OC)c(OC)cc2C1	-2	.	.	.	.	41
O=C1C2CCN(CC2)C1Cc1ccc(OCCOc2ccccc2)cc1 (stereo not given)	-3	109*	5	0	-22	18
CCCCCCCCc1ccc(O)cc1	1	.	.	.	.	74
O=C1NC(=O)N(c2ccccc2)C(=O)/C1=C/C=C/c1ccco1	-3	-2	-17	2	-14	88*
COC(=O)C1=C(c2ccc(-c3ccccc3)c(F)c2)C[C@@H]2CC[C@H]1N2C(=O)N1CCCC1	15	.	.	.	.	20
SMILES	Beta apoptosis	Calb FLC	T cruzi inh	HIF act	PolyA inhibitor	CSC inhib
CCOc1cc2c(cc1OCC)-n1cccc1C(c1ccc(OC)cc1)NC2 (stereo not given)	6	11	5	-38	3	8
CNC(C)(C)Cc1ccccc1	0	.	.	.	.	-2
COC(=O)C1=C(c2ccc(OCc3ccccc3)cc2)C[C@@H]2CC[C@H]1N2C(=O)NCc1cccc(OC)c1	-1	.	.	.	.	16
COC(=O)c1c2[n+](cc3cc(OC)c(OC)cc13)CCc1cc(OC)c(OC)cc1-2	13	-14	3	0	-5	2
C=C1C(=O)O[C@H]2C[C@@H](C)[C@@H]3C=CC(=O)[C@@]3(C)C[C@H]12	104*	69	23	7	-11	89*
C=C1C(=O)O[C@@H]2C[C@@H](C)[C@@H]3C4OC4C(=O)[C@@]3(C)[C@@H](O)[C@H]12 (stereo not given in full)	104*	77*	46	-4	?	75*
C[n+]1c2ccccc2nc2ccc(NCCO)cc21	22	-11	10	-28	-7	17
Clc1ccc(C(c2ccc(Cl)cc2)n2cc[n+](CC(OCc3ccc(Cl)cc3Cl)c3ccc(Cl)cc3Cl)c2)cc1 (stereo not given)	121*	.	.	.	.	107*
Brc1ccc(-[n+]2c(-c3ccccc3)cc(-c3ccccc3)cc2-c2ccccc2)cc1	129*	-11	35	0	17	44
COc1ccc(CCNCc2c(OC)ccc3ccccc23)cc1	10	-13	32	0	-3	25
O=C(O)c1ccc(-[n+]2c(-c3ccccc3)cc(-c3ccccc3)cc2-c2ccccc2)cc1	1	-14	2	0	6	-4
OC(c1cccc(Cl)c1)(c1cccc(Cl)c1)C1CN2CCC1CC2 (stereo not given)	6	-6	53	0	21	-19
COC(=O)C1=C(c2ccc(F)cc2OCc2ccccc2)C[C@@H]2CC[C@H]1N2C(=O)NC1Cc2ccccc2C1	13	.	.	.	.	17
NC(N)=N/N=C/c1ccc(N2CCOCC2)cc1	-1	8	28	2	12	4
COC(C)(C)CCCC(C)C/C=C/C(C)=C/C(=O)OC(C)C (stereo not given)	6	.	.	.	.	22
CC/C(=N\N1CCCCCC1)c1c(O)n(-c2ccc(C)cc2)c(=O)[nH]c1=O	-2	13	4	12*	16	-10
CCCOC(=O)c1ccc(-[n+]2c(-c3ccccc3)cc(-c3ccccc3)cc2-c2ccccc2)cc1	123*	-10	55*	0	6	2
COc1ccc(N/N=C/c2c(O)n(-c3ccc(C)c(C)c3)c(=O)[nH]c2=O)cc1	-7	0	21	0	-11	117*
CCN1C[C@]2(C)CC[C@H](O)[C@]34C1[C@H](C[C@H]23)[C@@]1(O)C[C@H](OC)[C@H]2C[C@@H]4[C@@H]1C2O (stereo not given in full)	1	.	.	.	.	-2
CC(=O)O[C@@]12CO[C@@H]1C[C@H](O)[C@@]1(C)C(=O)[C@H](O)C3=C(C)[C@@H](OC(=O)[C@H](O)[C@@H](NC(=O)c4ccccc4)c4ccccc4)C[C@@](O)([C@@H](OC(=O)c4ccccc4)C12)C3(C)C (stereo not given in full)	11	-5	55*	0	-15	60

From PubChem BioAssay
